A short description of data set [1]: folding enthalpy; higher = less favourable; fluorescence melt of hairpins on a sequencing array, two-state fit. Particulars: sodium 0.088 M. Put shortly: (§1)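 In 50 mM Na-HEPES pH 8.0 containing 25 mM NaCl, hairpins from the library on a sequenced MiSeq flow cell were imaged for Cy3 fluorescence at 2.5 °C steps up to 60 °C, with Cy3 and quencher oligos annealed. After normalisation to pre-quench Cy3 and to control constructs, two-state fits with bootstrapping gave melting temperature and folding enthalpy. Four replicates were combined by inverse-variance weighting, and fitted temperatures were shifted up by 9.35 °C to match UV melts.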

The nature of data set [2]: melting temperature; fluorescence melt of hairpins on a sequencing array, two-state fit, raised by 9.35 °C to match UV melts. The settings on record: sodium 0.088 M. Put shortly: as §1

For 37 sequences, folding enthalpy and Tm results are on record in the array DNA melting data of Ke et al. (doi:10.1101/2024.01.08.574731).

Regarding GAAGTGGGAAACCGCTTC ((((.((....)).)))), the folding enthalpy in data set [1] is -31.4 kcal/mol. The Tm in data set [2] worked out at 51.6 °C.
Regarding GTACACGAAAGTGATAC ((((((....))).))), in data set [1], the folding enthalpy is -17.1 kcal/mol. In addition, the Tm in data set [2] came to 40.1 °C.
The matching figures for GCGGTCCCCCGC ((((....)))): -21.9 kcal/mol and 57.7 °C.
On to GACTGCGGAAACGCAACC (..((((....))))..), for which, in data set [1], the folding enthalpy was -9.21 kcal/mol. In addition, in data set [2], the Tm was found to be 25.1 °C.
The matching figures for GAGGTTGGAAACGACCTC (((((.(....).))))): -34.4 kcal/mol and 51.3 °C.
The matching figures for GTGTCTACGAAAGTACAC (((..(((....)))))): -13.2 kcal/mol and 38.5 °C.
In the case of GGACCAGGAAACTGATCC (((.(((....))).))), in data set [1], the folding enthalpy was -34.2 kcal/mol. In addition, the Tm in data set [2] was 40.3 °C.
The matching figures for GCACGGCGAAAGCTGCGC ((.(.((....)).).)): -20.8 kcal/mol and 61 °C.
The matching figures for GCAACGCGAAAGCTTCGC ((.(.((....)).).)): -8.73 kcal/mol and 30 °C.
With GTTCTGTCGAAAGACAAC (((..(((....)))))), the folding enthalpy in data set [1] is -9.57 kcal/mol. Besides, the Tm in data set [2] was determined as 23.8 °C.
The matching figures for GAGGAACCGAAAGGTCTC (((..(((....)))))): -15.4 kcal/mol and 35.2 °C.
As for GGCGATGCGAAAGCAGCC (((..(((....)))))), in data set [1], the folding enthalpy was -19.5 kcal/mol. Moreover, the Tm in data set [2] amounted to 58.5 °C.
On to CGTGCCGGAAACGGAACG (((.(((....))).))), for which the folding enthalpy in data set [1] is -37.7 kcal/mol. In addition, in data set [2], the Tm was found to be 55.9 °C.
The matching figures for GGGATAGGAAACTACCCC (((.(((....))).))): -23 kcal/mol and 38.7 °C.
The matching figures for GAAGAGCGAAAGCTTTC (((.(((....)))))): -12.2 kcal/mol and 31.1 °C.
Regarding GGTGGCGGAAACGTCACC ((((.((....)).)))), the folding enthalpy in data set [1] was -48.2 kcal/mol. Further, the Tm in data set [2] came out at 63.3 °C.
Take CGTTACGGAAACGTACG (((.(((....)))))): the folding enthalpy in data set [1] is -26.3 kcal/mol. For the same sequence, the Tm in data set [2] was determined as 45.4 °C.
Turning to GATTGCCGAAAGGCGATC (((.(((....))).))), the folding enthalpy in data set [1] was -28.4 kcal/mol. In addition, in data set [2], the Tm was 61.9 °C.
In the case of GATCCGGACGCGGATC ((((((....)))))), the folding enthalpy in data set [1] is -38 kcal/mol. Moreover, the Tm in data set [2] amounted to 59.5 °C.
As to GCTCATCGAAAGATAGC (((.(((....)))))), in data set [1], the folding enthalpy was -26.3 kcal/mol. In addition, the Tm in data set [2] was found to be 42.3 °C.
The matching figures for GTTTTGGGAAACTGAAAC ((((..(....)..)))): -12.2 kcal/mol and 31.4 °C.
For GACTGCCGAAAGGCTGTC (((.(((....))).))), in data set [1], the folding enthalpy is -30.9 kcal/mol. For the same sequence, in data set [2], the Tm was found to be 63.2 °C.
The matching figures for CGCTCGGAAACGATGGCG ((((((....)))..))): -31.2 kcal/mol and 45.7 °C.
The matching figures for GCTCAGCGAAAGCTGCGC ((.((((....)))).)): -24.8 kcal/mol and 59.9 °C.
GACTTGCGAAAGCACGTC (((.(((....))).))): the folding enthalpy in data set [1] is -23.3 kcal/mol. Besides, in data set [2], the Tm turned out to be 52.4 °C.
On to GGAGAAGGAAACTTCCCC ((.((((....)))).)), for which the folding enthalpy in data set [1] was -16.8 kcal/mol. Moreover, in data set [2], the Tm amounted to 35.2 °C.
Regarding GTATGGGAAACCATAC ((((((....)))))), the folding enthalpy in data set [1] was -36.9 kcal/mol. In addition, the Tm in data set [2] is 50.8 °C.
The matching figures for GGTGATGGAAACATCATC (.(((((....))))).): -30.6 kcal/mol and 47.8 °C.
For GGAGGTGGAAACGCCTTC (.(((.(....).))).), the folding enthalpy in data set [1] was -26.2 kcal/mol. Besides, the Tm in data set [2] turned out to be 48.5 °C.
The matching figures for GTACACGGAAACACGTAC ((((..(....)..)))): -15.4 kcal/mol and 29.1 °C.
Regarding GATCCTGCTCAGGATC ((((((....)))))), the folding enthalpy in data set [1] is -48.1 kcal/mol. Besides, the Tm in data set [2] is 55.2 °C.
The matching figures for CGCTAACGGAAACGTGCG (((..(((....)))))): -28.9 kcal/mol and 48 °C.
As to GCGATAGGAAACTGTCGC ((((.((....)).)))), the folding enthalpy in data set [1] is -50.7 kcal/mol. For the same sequence, the Tm in data set [2] was found to be 54.5 °C.
For the sequence GCCGCGGGAAACCACGGC ((((.((....)).)))), the folding enthalpy in data set [1] is -38.4 kcal/mol. Besides, the Tm in data set [2] was 63.6 °C.
In the case of GTTAAACGAAAGTTAAAC (((.(((....))).))), the folding enthalpy in data set [1] is -17.7 kcal/mol. Besides, the Tm in data set [2] amounted to 34.2 °C.
The matching figures for GGCCACGAAAGTGCCGCC ((((((....)))..))): -32 kcal/mol and 59.8 °C.
Regarding GACGGGGGAAACCCCATC ((.((((....)))).)), the folding enthalpy in data set [1] was -14.7 kcal/mol. Further, in data set [2], the Tm was found to be 37 °C.
